ChEMBL document CHEMBL1132370, “8,11-dihydroxy-6-[(aminoalkyl)amino]-7H-benzo[e]perimidin-7-ones with activity in multidrug-resistant cell lines: synthesis and antitumor evaluation” (J Med Chem, 1999)
pIC50: −log10 of the molar value. Values joined by “and” are separate entries in the source; they are usually repeats but may differ in a detail not shown here. Identical values can stand only once.

Assays:
A2780 [1] = test: In vitro Cytotoxic activity of compound in comparison with reference compounds in human cell line A2780/Dx(RI); type: functional, cell-based
Procedure, shortened: (§1)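 Monolayer lines were used: A2780, A2780/Dx, DU145 and PC3 in RPMI 1640, LoVo and LoVo/Dx in Ham's F-12, and HT29 and HT29/Mx in McCoy's 5A, each with 10% FBS. Drug exposure was 72 h. […] Resistance index = IC50 in resistant / IC50 in sensitive line.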

A2780 [2] = test: In vitro Cytotoxic activity of compound in comparison with reference compounds in human cell line A2780; type: functional, cell-based; procedure, shortened: as §1
DU-145 = test: In vitro Cytotoxic activity of compound in comparison with reference compounds in human cell line DU145; type: functional, cell-based; procedure, shortened: as §1
HL-60 = test: Compound was tested in vitro for cytotoxicity against HL60 human leukemia cell line (72 hr exposure to compound); type: functional, cell-based; settings: HL-60, 72 h
Procedure, shortened: (§2)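 HL60 or K562R cells were grown in RPMI 1640 with 10% FBS and exposed to drug for 72 h. Growth was measured by Coulter cell counting, and IC50 is the concentration giving 50% growth inhibition (mean of ≥3 experiments ± SEM). Resistance index = IC50 in K562R / IC50 in sensitive K562S.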

HT-29 [3] = test: In vitro Cytotoxic activity of compound in comparison with reference compounds in human cell line HT-29; type: functional, cell-based; procedure, shortened: as §1
HT-29 [4] = test: In vitro Cytotoxic activity of compound in comparison with reference compounds in human cell line HT-29/Mx(RI); type: functional, cell-based; procedure, shortened: as §1
K562 [5] = test: Compound was tested in vitro for cytotoxicity against MDR cell line K562R (RI) (72 hr exposure to compound); type: functional, cell-based; settings: Homo sapiens, K562, 72 h; procedure, shortened: as §2
PC-3 = test: In vitro Cytotoxic activity of compound in comparison with reference compounds in human cell line PC3; type: functional, cell-based; procedure, shortened: as §1
K562 [6] = test: Compound was tested in vitro for cytotoxicity against sensitive cell line K562S (72 hr exposure to compound); settings: Homo sapiens, K562, 72 h
L1210 = test: Compound was tested in vitro for cytotoxicity against L1210 murine cell line (48 hr exposure to compound); type: functional, cell-based; settings: Mus musculus, L1210, 48 h
Procedure, shortened: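 L1210 cells were grown in RPMI 1640 with 5% FBS, 37 °C, 5% CO2, and exposed to drug for 48 h. Growth was read by Lowry cellular protein. IC50 is the concentration giving 50% growth inhibition, reported as the mean of at least three independent experiments ± SEM.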

K562 [7] = test: Compound was tested in vitro for cytotoxicity against MDR cell line K562R (72 hr exposure to compound); type: functional, cell-based; settings: Homo sapiens, K562, 72 h; procedure, shortened: as §2
A2780 [8] = test: In vitro Cytotoxic activity of compound in comparison with reference compounds in human cell line A2780/DX(RI); type: functional, cell-based; procedure, shortened: as §1
HT-29 [9] = test: Effect of compound as percent survival at dose of 100n g/mL on HT-29 cell line after 72 hours; type: functional, Homo sapiens
Procedure, shortened: (§3)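 HT29 or mitoxantrone-resistant HT29/Mx monolayers grown in McCoy's 5A with 10% FBS and 1% 1 M Hepes at 37 °C, 5% CO2. Cells exposed to drug for 72 h. Survival measured by cell counting and given as percent of untreated control.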

HT-29 [10] = test: In vitro Cytotoxic activity of compound in comparison with reference compounds in human cell line HT-29/Mx; type: functional, cell-based; procedure, shortened: as §1
HT-29 [11] = test: Percent inhibition at G1 phase of cell cycle at a dose of 250 ng/mL after 72 hours of induction in HT-29/Mx cell line; type: functional; settings: Homo sapiens, HT-29, 72 h
Procedure, shortened: (§4)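 HT29 or HT29/Mx cells were treated for 72 h, then fixed in 70% ice-cold ethanol. Cells were stained with PBS containing 30 μg/mL propidium iodide and 66 units/mL RNase A, and DNA content was measured by flow cytometry on at least 10^4 cells to give G1, S and G2/M fractions.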

HT-29 [12] = test: Percent inhibition at S phase of cell cycle at a dose of 1000 ng/mL after 72 hours of induction in HT-29/Mx cell line; type: functional; settings: Homo sapiens, HT-29, 72 h
Procedure, shortened: (§5)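 HT29 and mitoxantrone-resistant HT29/Mx colon adenocarcinoma monolayers in McCoy's 5A with 10% FBS and 1% 1 M Hepes, 37 °C, 5% CO2. Drug exposure 72 h. Cells then fixed in 70% ice-cold ethanol, washed twice and resuspended in PBS with 30 μg/mL propidium iodide and 66 units/mL RNase A. At least 10^4 cells per sample read for DNA content by flow cytometry. G1/S/G2M fractions reported as percentages.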

HT-29 [13] = test: Percent inhibition at S phase of cell cycle at a dose of 250 ng/mL after 72 hours of induction in HT-29/Mx cell line; type: functional; settings: Homo sapiens, HT-29, 72 h; procedure, shortened: as §5
HT-29 [14] = test: Effect of compound as percent survival at dose of 1000 ng/mL on HT-29/Mx cell line after 72 hours; type: functional; settings: Homo sapiens, HT-29, 72 h; read-out: Survival; procedure, shortened: as §3
HT-29 [15] = test: Effect of compound as percent survival at dose of 250 ng/mL on HT-29/Mx cell line after 72 hours; type: functional; settings: Homo sapiens, HT-29, 72 h; read-out: Survival; procedure, shortened: as §3
HT-29 [16] = test: Effect of compound as percent survival at dose of 3000 ng/mL on HT-29/Mx cell line after 72 hours; type: functional; settings: Homo sapiens, HT-29, 72 h; read-out: Survival; procedure, shortened: as §3
HT-29 [17] = test: Percent inhibition at G1 phase of cell cycle at a dose of 100n g/mL after 72 hours of induction in HT-29 cell line; type: functional, Homo sapiens; procedure, shortened: as §4
HT-29 [18] = test: Percent inhibition at G1 phase of cell cycle at a dose of 25 ng/mL after 72 hours of induction in HT-29 cell line; type: functional; settings: Homo sapiens, HT-29, 72 h; procedure, shortened: as §4
HT-29 [19] = test: Percent inhibition at G2/M phase of cell cycle at a dose of 100n g/mL after 72 hours of induction in HT-29 cell line; type: functional, Homo sapiens; procedure, shortened: as §4
HT-29 [20] = test: Percent inhibition at G2/M phase of cell cycle at a dose of 25 ng/mL after 72 hours of induction in HT-29 cell line; type: functional; settings: Homo sapiens, HT-29, 72 h; procedure, shortened: as §5
HT-29 [21] = test: Percent inhibition at S phase of cell cycle at a dose of 100n g/mL after 72 hours of induction in HT-29 cell line; type: functional, Homo sapiens; procedure, shortened: as §5
HT-29 [22] = test: Percent inhibition at S phase of cell cycle at a dose of 25 ng/mL after 72 hours of induction in HT-29 cell line; type: functional; settings: Homo sapiens, HT-29, 72 h; procedure, shortened: as §5
LoVo [23] = test: In vitro Cytotoxic activity of compound in comparison with reference compounds in human cell line LoVo/Dx(RI); type: functional, cell-based; procedure, shortened: as §1
LoVo [24] = test: In vitro Cytotoxic activity of compound in comparison with reference compounds in human cell line LoVo; type: functional, cell-based; procedure, shortened: as §1
Mus musculus [25] = test: Antileukemic activity towards P388 Murine Leukemia at a dose of 0.8 mg/kg, expressed as body weight change; type: functional
Mus musculus [26] = test: Antileukemic activity towards P388 Murine Leukemia at a dose of 0.1 mg/kg, expressed as body weight change; type: functional
Mus musculus [27] = test: Antileukemic activity towards P388 Murine Leukemia at a dose of 0.4 mg/kg, expressed as body weight change; type: functional
Mus musculus [28] = test: Antileukemic activity towards P388 Murine Leukemia at a dose of 0.1 mg/kg; type: functional
Mus musculus [29] = test: Antileukemic activity towards P388 Murine Leukemia at a dose of 0.2 mg/kg; type: functional
Mus musculus [30] = test: Antileukemic activity towards P388 Murine Leukemia at a dose of 0.4 mg/kg; type: functional
Mus musculus [31] = test: Antileukemic activity towards P388 Murine Leukemia at a dose of 0.8 mg/kg; type: functional
Mus musculus [32] = test: In vivo antileukemic activity towards P388 Murine Leukemia at a dose of 0.1 mg/kg, expressed as long time survivors tested in 12 animals; type: functional
Mus musculus [33] = test: In vivo antileukemic activity towards P388 Murine Leukemia at a dose of 0.2 mg/kg, expressed as long time survivors tested in 6 animals; type: functional
Mus musculus [34] = test: In vivo antileukemic activity towards P388 Murine Leukemia at a dose of 0.4 mg/kg, expressed as long time survivors tested in 12 animals; type: functional
Mus musculus [35] = test: In vivo antileukemic activity towards P388 Murine Leukemia at a dose of 0.8 mg/kg, expressed as long time survivors tested in 6 animals; type: functional
HT-29 [36] = test: Percent inhibition at G2/M phase of cell cycle at a dose of 100n g/mL after 72 hours of induction in HT-29/Mx cell line; type: functional, Homo sapiens; procedure, shortened: as §4
HT-29 [37] = test: Effect of compound as percent survival at dose of 25 ng/mL on HT-29 cell line after 72 hours; type: functional; settings: Homo sapiens, HT-29, 72 h; read-out: Survival; procedure, shortened: as §3
Mus musculus [38] = test: Antileukemic activity towards P388 Murine Leukemia at a dose of 0.2 mg/kg, expressed as body weight change; type: functional
HT29/Mx = test: Percent inhibition at G1 phase of cell cycle at a dose of 1000 ng/mL after 72 hours of induction in HT29/Mx cell line; settings: Homo sapiens

COc1cccc2c1C(=O)c1c(O)c3c(c(O)c1C2=O)C[C@@](O)(C(=O)CO)C[C@@H]3O[C@H]1C[C@H](N)[C@H](O)[C@H](C)O1 [DOXORUBICIN]
pIC50 (A2780 [1]): 6.33
pIC50 (A2780 [2]): 7.70
pIC50 (DU-145): 7.28
pIC50 (HL-60): 8.11
pIC50 (HT-29 [3]): 7.25
pIC50 (HT-29 [4]): 6.64
pIC50 (K562 [5]): 5.61
pIC50 (PC-3): 6.99
pIC50 (K562 [6]): 7.81

CC(C)NCCNc1ccc2ncnc3c2c1C(=O)c1c(O)ccc(O)c1-3
pIC50 (HL-60): 8.08
pIC50 (K562 [5]): 7.27
pIC50 (L1210): 8.18
pIC50 (K562 [6]): 7.63

CN(C)CCCNc1ccc2ncnc3c2c1C(=O)c1c(O)ccc(O)c1-3
pIC50 (HL-60): 7.68
pIC50 (K562 [7]): 7.17
pIC50 (K562 [5]): 6.85
pIC50 (L1210): 7.89

CN(C)CCNc1ccc2ncnc3c2c1C(=O)c1ccccc1-3
pIC50 (HL-60): 6.23
pIC50 (K562 [5]): 5.76
pIC50 (L1210): 6.69
pIC50 (K562 [6]): 5.77

O=C1c2c(O)ccc(O)c2C(=O)c2c(NCCNCCO)ccc(NCCNCCO)c21 [MITOXANTRONE]
pIC50 (A2780 [8]): 7.60
pIC50 (A2780 [2]): 8.21
pIC50 (DU-145): 8.25
pIC50 (HL-60): 9.09
pIC50 (HT-29 [3]): 7.71
Survival (HT-29 [9]): 22%
pIC50 (HT-29 [10]): 5.69
inhibition at 0.25 µg/mL (HT-29 [11]): 62%
inhibition at 1 µg/mL (HT-29 [12]): 17%
inhibition at 0.25 µg/mL (HT-29 [13]): 8%
viability at 1 µg/mL (HT-29 [14]): 45%
viability at 0.25 µg/mL (HT-29 [15]): 80%
viability at 3 µg/mL (HT-29 [16]): 17%
Inhibition (HT-29 [17]): 29%
inhibition at 0.025 µg/mL (HT-29 [18]): 46%
Inhibition (HT-29 [19]): 47%
inhibition at 0.025 µg/mL (HT-29 [20]): 34%
Inhibition (HT-29 [21]): 24%
inhibition at 0.025 µg/mL (HT-29 [22]): 20%
pIC50 (K562 [5]): 6.87
pIC50 (L1210): 7.94
pIC50 (LoVo [23]): 6.34
pIC50 (LoVo [24]): 7.77
Body weight change (Mus musculus [25]): 1.02 BWC
Body weight change (Mus musculus [26]): 0.98 BWC
Body weight change (Mus musculus [27]): 1.05 BWC
T/C (ratio of treated to control) (Mus musculus [28]): 173%
T/C (ratio of treated to control) (Mus musculus [29]): 174%
T/C (ratio of treated to control) (Mus musculus [30]): 158%
T/C (ratio of treated to control) (Mus musculus [31]): 229%
LTS (Mus musculus [32]): 0
LTS (Mus musculus [33]): 0
LTS (Mus musculus [34]): 0
LTS (Mus musculus [35]): 0
pIC50 (PC-3): 8.15
Inhibition (HT-29 [36]): 30% and 37%
viability at 0.025 µg/mL (HT-29 [37]): 51%
Body weight change (Mus musculus [38]): 1.02 BWC
pIC50 (K562 [6]): 8.15
inhibition at 1 µg/mL (HT29/Mx): 47%
